The list is not random: actives were taken first. Their share in the collection is about 4.5%.
OX1R antag-1 = antagonists of human orexin 1 receptor (OX1R). OX1R-expressing cells, FRET antagonist read-out. Orexin/Hypocretin receptor type 1 (Homo sapiens), O43613. inhibition, % at 6.6 µM. hit rate 1.8% among 330,000. AID 485270, 2010; in the data active = inhibition mostly above about 38%, no sharp cut-off; inactive = mostly below about 40%;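 note: 0% = agonist challenge alone and 100% = reference antagonist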
Target sequence (O43613 whole entry, looked up): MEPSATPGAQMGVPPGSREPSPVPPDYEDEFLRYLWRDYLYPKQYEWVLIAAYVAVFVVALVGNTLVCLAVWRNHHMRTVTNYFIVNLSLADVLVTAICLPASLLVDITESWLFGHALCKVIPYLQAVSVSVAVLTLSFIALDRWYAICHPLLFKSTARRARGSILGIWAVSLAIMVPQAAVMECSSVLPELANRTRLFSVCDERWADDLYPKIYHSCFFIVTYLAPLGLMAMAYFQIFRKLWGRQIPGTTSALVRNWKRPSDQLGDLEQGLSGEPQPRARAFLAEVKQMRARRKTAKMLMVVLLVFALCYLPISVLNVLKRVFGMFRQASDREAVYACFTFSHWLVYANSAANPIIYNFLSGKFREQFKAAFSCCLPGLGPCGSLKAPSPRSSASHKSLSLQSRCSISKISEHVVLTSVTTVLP
TAAR1 agonist = human TAAR1 agonists, primary screen, Fluo-8 calcium fluorescence, CHO RD-HGA16 cells | Trace amine-associated receptor 1 (Homo sapiens), Q96RJ0 | vehicle wells 0%, saturating PEA agonist 100% | activation, % at 3 µM | hit rate 0.99% among 360,000 | AID 624467, 2012;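 active = activation above the mean activation of all test compounds in the run plus 3 SD, cut at about 38% in these data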
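Assay system – CHO-derived RD-HGA16 cells with stable Gα16 and human TAAR1 · Compound dosing – one-point dosing at 3 µM (nominal) · Incubation – 17-24 h seeding, 75 min 37 °C dye, 30 min RT · Measured by – kinetic Fluo-8 calcium fluorescence · Control set – DMSO vehicle as 0%, PEA at EC100 as 100% · Repeats – single well for each compound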
OX1R antag-2 = OX1R (HCRTR1) antagonists, primary screen, fluorescence, CHO/OX1R cells, Fluo-8 calcium, orexin A. Orexin/Hypocretin receptor type 1 (Homo sapiens), O43613. Fluo-8 calcium fluorescence. inhibition, % at 5 µM. hit rate 0.43% among 330,000. AID 434989, 2010;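 active = inhibition above its plate's threshold, mean inhibition of all tested compounds on the plate plus 3 SD, cut at about 37% in these data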;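 note: 0% = orexin A challenge wells and 100% = SB-334867-A antagonist wells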
TAAR1 antagonist = human TAAR1 antagonists, primary screen, Fluo-8 calcium fluorescence, CHO RD-HGA16 cells. antagonist. inhibition, % at 3 µM. hit rate 1.5% among 360,000;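 active = inhibition above a per-plate cutoff, the mean inhibition of test compounds on that plate plus 3 SD, cut at about 49% in these data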;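 note: 0% = DMSO plus EC80 beta-PEA response and 100% = DMSO alone without agonist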
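Test system – hTAAR1-expressing CHO RD-HGA16 cells, Gα16-coupled · Reagent – β-PEA at EC80 concentration, post-compound challenge · Compound dosing – 3 µM, single point · Timing – 140 s kinetic read after compound, 140 s after agonist · Detection – Fluo-8 intracellular calcium dye fluorescence, real-time kinetic reads · Control set – DMSO and EC80 PEA controls · Repeats – n of 1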
CHO parental Ca = ATP-evoked calcium signal inhibitors, parental CHO, primary screen, counter-screen for OX1R antagonist project, cell-based, fluorescence, Fluo-8 calcium dye. parental CHO-K1, ATP-induced calcium, Fluo-8 fluorescence. inhibition, % at 5.6 µM. hit rate 0.63% among 330,000. AID 463079, 2010;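 active = inhibition above that plate's mean sample inhibition plus 3 SD, cut at about 26% in these data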;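 note: 0% = ATP-challenged DMSO wells and 100% = DMSO wells without ATP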
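Test system: parental CHO cells; detection: calcium-sensitive Fluo-8 fluorescence; evaluation: percent inhibition of calcium signal; also added: ATP as calcium-mobilizing challenge; repeats: one well per compound; control set: ATP-challenged DMSO wells low, unchallenged DMSO wells high; compound: single nominal dose of 5.6 µM per compound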
GPR7 antagonist = GPR7 receptor antagonists, primary screen, cell-based, fluorescence, single concentration; hit rate 1.1% among 290,000; GPR7-expressing cells, fluorescence antagonist assay; inhibition, % at 4.4 µM; AID 1861, 2009; Neuropeptides B/W receptor type 1 (Homo sapiens), P48145; in the data active = inhibition above about 16%, passing the limit was not always enough;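 note: cells stimulated with the agonist NPW; 0% = agonist with vehicle and 100% = vehicle without agonist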
Target sequence (P48145 whole entry, looked up): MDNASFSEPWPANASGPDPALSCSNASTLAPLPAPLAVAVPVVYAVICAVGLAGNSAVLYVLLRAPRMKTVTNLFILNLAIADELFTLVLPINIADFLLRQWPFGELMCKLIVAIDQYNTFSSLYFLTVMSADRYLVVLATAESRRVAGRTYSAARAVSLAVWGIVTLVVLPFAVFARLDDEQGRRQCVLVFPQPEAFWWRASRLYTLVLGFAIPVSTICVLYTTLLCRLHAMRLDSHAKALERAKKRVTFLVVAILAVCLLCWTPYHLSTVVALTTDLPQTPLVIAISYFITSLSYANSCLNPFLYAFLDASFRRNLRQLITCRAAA
OX1R HTRF conf = OX1R (HCRTR1) antagonists, confirmation, cell-based, HTRF | shares compounds with OX1R antag-1 | OX1R-expressing cells, HTRF antagonist assay | inhibition, % at 6.6 µM | hit rate 49% among 1,800 | AID 492964, 2010; in the data active = inhibition above about 55%;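 note: CHO cells expressing OX1R stimulated with orexin A at about EC80; 0% = agonist challenge alone and 100% = reference antagonist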
CHO-K1 HTRF = signal inhibition in parental CHO-K1 cells, counter-screen for OX1R antagonist project, cell-based, HTRF; HTRF counterscreen; hit rate 48% among 1,800; inhibition, % at 6.6 µM; AID 493232, 2011; shares compounds with OX1R antag-1; in the data active = inhibition above about 17%;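 note: 0% = agonist challenge with vehicle and 100% = vehicle alone without agonist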
TAAR1 nonsel count = nonselective antagonists in TAAR1 counter-screen cells, counter-screen for hTAAR1 antagonist project, cell-based, fluorescence, calcium; shares compounds with TAAR1 antagonist; counterscreen cell line, antagonist mode; inhibition, % at 3 µM; hit rate 77% among 2,400; AID 651780, 2012; in the data active = inhibition above about 22%;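 note: CHO-Ga16 host cells stimulated with ATP at an EC80 level; 0% = agonist EC80 plus vehicle and 100% = vehicle without agonist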
TAAR1 antag conf = human TAAR1 antagonists, retest of hits, confirmation, cell-based, fluorescence; shares compounds with TAAR1 antagonist; TAAR1-expressing cells, fluorescence antagonist read-out; inhibition, % at 3 µM; hit rate 40% among 2,400; in the data active = inhibition above about 49%;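 note: CHO-Ga16 host cells challenged with agonist PEA near its EC80; 0% = agonist at EC80 plus vehicle and 100% = vehicle with no agonist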
Ga16 ag counter = calcium activation in Ga16-expressing cells, counter-screen for TAAR1 antagonist project, cell-based, fluorescence | shares compounds with TAAR1 antagonist | agonist counterscreen | activation, % at 3 µM | hit rate 18% among 2,400 | AID 651953, 2012; in the data active = activation above about 12%;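 note: 0% = vehicle wells and 100% = saturating stimulus response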
TAAR1 ag counter = TAAR1 activation by candidate antagonists – cell-based, fluorescence, counter-screen for TAAR1 antagonist project; shares compounds with TAAR1 antagonist; hTAAR1 cell line, agonist mode; activation, % at 3 µM; hit rate 2% among 2,400; in the data active = activation above about 37%;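 note: CHO cells stably expressing TAAR1 with calcium dye readout; 0% = DMSO vehicle and 100% = full agonist response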
* marks the source's active call; other numbers are inactive results; nt = not tested or not shown; + = active, no number; ! = not active in a repeat.

SMILES	OX1R antag-1	TAAR1 agonist	OX1R antag-2	TAAR1 antagonist	CHO parental Ca	GPR7 antagonist	OX1R HTRF conf	CHO-K1 HTRF	others
O=c1[nH]c(=S)[nH]c(O)c1N=Nc1ccc(S(=O)(=O)N2CCOCC2)cc1	140*	-1	-13	9	8	1	49	65*
Cn1c(O)c(N=Nc2ccc(S(=O)(=O)N3CCOCC3)cc2)c(=O)n(C)c1=O	86*	2	3	-4	-10	-1	50	74*
C[C@H]1CNCCN1c1ccc(N2CC[C@H](O)C2)c(C#N)c1	nt	1	nt	-18	nt	nt	nt	nt
O=C(O)c1cc(S(=O)(=O)N2CC3CC(C2)c2cccc(=O)n2C3)ccc1F (configuration not stated)	nt	2	nt	-20	nt	nt	nt	nt
O=C1NCN(c2ccccc2)C12CCN(C(c1ccnc3ccccc13)c1nnnn1-c1ccc3c(c1)OCCO3)CC2 (configuration not stated)	nt	19	nt	59*	nt	nt	nt	nt	TAAR1 nonsel count=29*;TAAR1 antag conf=43;Ga16 ag counter=10;TAAR1 ag counter=11
Cc1ccc2nc(-c3ccc(CN4CCC(n5c(=O)[nH]c6cc(Cl)ccc65)CC4)cc3)c(-c3ccccc3)nc2c1	nt	0	nt	21	nt	nt	nt	nt
NS(=O)(=O)c1ccc(N=Nc2c(O)[nH]c(=S)[nH]c2=O)cc1	77*	0	1	-8	-3	-3	67*	79*
O=C(NC1CN2CCC1CC2)c1ccc(Cl)cc1 (configuration not stated)	nt	2	nt	-6	nt	nt	nt	nt
C=CCn1c(O)c(C(C)=NCCO)c(=O)[nH]c1=O	0	10	2	-3	-3	1	nt	nt
CSCCC(c1nnnn1Cc1ccccc1)N1CCC2(CC1)C(=O)NCN2c1ccccc1 (configuration not stated)	nt	13	nt	52*	nt	nt	nt	nt	TAAR1 nonsel count=28*;TAAR1 antag conf=40;Ga16 ag counter=7;TAAR1 ag counter=6
COc1cccc(CNCCc2ccc3c(c2)OCO3)c1OC	-1	8	-28	8	-13	-17	nt	nt
Cc1cc(N2CCNC[C@H]2C)ccc1N1CCN[C@@H](C)C1	nt	1	nt	-13	nt	nt	nt	nt
CCCCOC1OCN(C2CCCCC2)CC1(C)C (configuration not stated)	nt	2	nt	-17	nt	nt	nt	nt
COc1ccc(N=Nc2c(O)[nH]c(=S)[nH]c2=O)cc1	+	1	2	8	-8	-10	63*	100*
Cc1cccc(C)c1-n1nnnc1C(c1ccccc1)N1CCC2(CC1)C(=O)NCN2c1ccccc1 (configuration not stated)	nt	-1	nt	-7	nt	nt	nt	nt
O=C1NCN(c2ccccc2)C12CCN(C(c1ccccc1)c1nnnn1Cc1ccccc1)CC2 (configuration not stated)	nt	9	nt	53*	nt	nt	nt	nt	TAAR1 nonsel count=20;TAAR1 antag conf=30;Ga16 ag counter=7;TAAR1 ag counter=3
O=C(NC1CN2CCC1CC2)c1ccc(-c2ccc([N+](=O)[O-])cc2)o1 (configuration not stated)	84*	2	0	-17	-3	2	41	56*
OCCN1C2CCC1CC(O)(c1ccc(F)cc1)C2 (configuration not stated)	9	2	-11	16	5	-11	nt	nt
O=c1[nH]c(=S)[nH]c(O)c1N=Nc1cc2c(cc1[N+](=O)[O-])OCO2	48	12	-6	-13	1	-9	nt	nt
O=[N+]([O-])c1ccc(N2CCOCC2)c2ccncc12	107*	2	-17	-24	-12	0	47	65*
C[C@H]1CN([C@@H](C)CO)C(=O)CCCn2cc(nn2)CO[C@@H]1CN(C)C(=O)Oc1cccc2ccccc12	nt	0	nt	0	nt	nt	nt	nt
O=c1[nH]c(=S)[nH]c(O)c1N=Nc1ccc2c(c1)OCCO2	146*	-2	-9	-11	-3	-18	62*	66*
O=c1[nH]c(=S)[nH]c(O)c1N=Nc1cccc(S(=O)(=O)N2CCOCC2)c1	97*	2	-13	-18	-4	-11	60*	66*
CSCCC(c1nnnn1Cc1ccccc1)N1CCC(n2c(=O)[nH]c3ccccc32)CC1 (configuration not stated)	nt	17	nt	70*	nt	nt	nt	nt	TAAR1 nonsel count=22*;TAAR1 antag conf=52*;Ga16 ag counter=11;TAAR1 ag counter=29
O=C(NC1CN2CCC1CC2)c1cc(Cl)c([N+](=O)[O-])c2nc[nH]c12 (configuration not stated)	130*	2	1	6	-13	-6	49	83*
SMILES	OX1R antag-1	TAAR1 agonist	OX1R antag-2	TAAR1 antagonist	CHO parental Ca	GPR7 antagonist	OX1R HTRF conf	CHO-K1 HTRF	others
CCOC(=O)[C@]12Cc3cc(OC)ccc3[C@H]1N(C1CCCCC1)C(=O)c1ccccc12	nt	5	nt	-13	nt	nt	nt	nt
CC(=O)OC1C(O)C2=C3C4(C)C1C(C)(C)C(=O)CC4C3(O)C(OC(C)=O)C1(CC1C)C2=O (configuration not stated)	nt	1	nt	0	nt	nt	nt	nt
O=c1[nH]c2ccccc2n1C1CCN(C(CCc2ccccc2)c2nnnn2Cc2ccccc2)CC1 (configuration not stated)	nt	16	nt	55*	nt	nt	nt	nt	TAAR1 nonsel count=17;TAAR1 antag conf=42;Ga16 ag counter=7;TAAR1 ag counter=13
O=S(=O)(c1ccc2ccccc2c1)N1Cc2cc(Br)ccc2-n2nncc2C1	nt	0	nt	-15	nt	nt	nt	nt
COC(=O)C1=C(c2ccc(F)cc2OCc2ccccc2)C[C@@H]2CC[C@H]1N2C(=O)N1CCC(O)CC1	9	nt	-32	nt	-20	nt	nt	nt
CN1C(=O)C(=Cc2ccc(N3CCOCC3)o2)C(=O)N(C)C1=O	123*	6	-8	-14	-1	10	65*	90*

Screening data (PubChem BioAssay)
